Source: PubChem BioAssay (several laboratories)
DSG3 Ab inh: blocks pemphigus antibody binding to human desmoglein-3; P32926; DSG3-coupled beads, scFv-anti-DSG3-GFP binding, flow cytometry; hits give low values; binding (percent of control), % at 10 µM; 0.48% of 310,000 active; AID 588358;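 active = binding more than 3 SD below its plate's average and above zero; inconclusive = below that plate limit but binding exactly zero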;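 note: hits lower antibody fragment binding to DSG3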
LANA-H2A inh: blocks KSHV LANA binding to histone H2A/H2B; Q9QR71; cell-free LANA-H2A/H2B peptide, fluorescence polarization; inhibition, % (concentration not given with the values); 0.6% of 320,000 active; in the data active = inhibition mostly above about 10%, no sharp cut-off; inactive = mostly below about 6.7%
Arr AP2 block: human beta-arrestin and AP2 interaction inhibition; 0.31% of 340,000 active; AID 504490; inhibition, % at 10 µM; FITC-arrestin peptide / GST-AP2 beads, flow cytometry; AP2 beta2 appendage carries R879A mutation;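 active = inhibition above a set limit, near 3 SD of compounds lacking own fluorescence, cut at about 54% in these data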;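 note: plate controls were DMSO wells for no effect and 5 µM unlabelled arrestin peptide for full effect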
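system = GST-tagged AP2 beta2-adaptin appendage (R879A) on 4 µm glutathione beads | reagent = FITC-labelled arrestin peptide probe, 50 nM final | schedule = compound with beads 12 min RT, then probe 1 h RT | signal = HyperCyt-sampled flow cytometry, FL1 channel, ex 488/em 535 nm | read-out = percent response from loss of bead-bound FITC fluorescence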
T cell HTS: modulates CD8 T cell binding to vesicles; response (vesicle binding), % at 7 µM; 2C CD8+ T cell-vesicle binding, flow cytometry; hits give low values; 0.068% of 330,000 active;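 active = response, share of CD8 T cells binding vesicles, and their 90th percentile fluorescence all below set limits, cut at about 80% in these data, passing the limit was not always enough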;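 note: values below 100% mean blocked vesicle binding to the CD8+ T cells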
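Also added: QL9-peptide-loaded Drosophila micro-vesicles bearing Ld, ICAM-1 and B7-1; Test system: purified 2C TCR transgenic mouse naive CD8+ T cells; Measured by: cytometric PE anti-B7-1 and Alexa647 anti-CD8 signals after 1% paraformaldehyde fixation; Timing: binding step 1.5 h, 37 °C, antibody labelling 20 min, ice.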
HDAC3 inh: human HDAC3 inhibition | recombinant HDAC3, fluorogenic peptide/trypsin coupled, fluorescence | inhibition, % at 8.3 µM | 0.15% of 320,000 active | AID 2718; in the data active = inhibition above about 26%, passing the limit was not always enough; inconclusive = no clear call, values can overlap the other calls
Target sequence (O15379 whole entry, looked up): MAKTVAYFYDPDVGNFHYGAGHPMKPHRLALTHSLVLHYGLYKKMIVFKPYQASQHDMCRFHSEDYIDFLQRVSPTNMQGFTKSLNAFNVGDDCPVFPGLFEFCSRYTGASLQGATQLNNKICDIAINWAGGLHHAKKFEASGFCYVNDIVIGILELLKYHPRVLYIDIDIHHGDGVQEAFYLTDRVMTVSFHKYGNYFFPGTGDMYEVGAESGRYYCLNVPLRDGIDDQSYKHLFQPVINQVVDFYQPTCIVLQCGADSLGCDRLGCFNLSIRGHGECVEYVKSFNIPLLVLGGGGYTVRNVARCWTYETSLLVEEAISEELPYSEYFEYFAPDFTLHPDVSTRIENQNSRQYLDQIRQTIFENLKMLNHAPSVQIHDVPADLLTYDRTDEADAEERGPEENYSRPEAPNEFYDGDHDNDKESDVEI
JMJD2C inh: human JMJD2C demethylase inhibition; Q9H3R0; GST-JMJD2C(1-420) H3K9me3 demethylation, DELFIA europium; inhibition, % at 2.35 µM; 0.069% of 330,000 active;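 active = more than half of a compound's replicate wells show inhibition beyond 50%, single wells judged on their own value; inconclusive = some, but no more than half, of replicates pass 50% inhibition; inactive = no replicate passes 50% inhibition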;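 note: signal counts dimethyl H3K9 product captured on neutravidin plate; 0% = median of DMSO wells and 100% = 0.3 times that DMSO median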
Starred values were filed as active, the others as inactive; i = inactive; ? = inconclusive; / = no result shown; + = active, no number. An excerpt weighted towards active compounds, which were near 1.6% of everything screened.

SMILES | DSG3 Ab inh | LANA-H2A inh | Arr AP2 block | T cell HTS | HDAC3 inh | JMJD2C inh
N#Cc1ccccc1NC(=O)c1ccc2c(Cl)c3c(nc2c1)CCCC3 | 93* | -6 | 0 | 189 | 10 | 8
Cc1cc(SCC(=O)N2CCN(C(=O)c3ccco3)CC2)c(C)cc1Br | 97 | 45* | -3 | 276 | 1 | /
COc1[nH]c(/N=C/c2ccccc2)c(C#N)c1C#N | / | 44* | 32 | 95 | 2 | -11
NC(=O)C1CCN(c2nc(-c3ccc(Br)cc3)cs2)CC1 | 58* | / | -11 | 237 | / | 1
Cc1ccc(NC(=O)c2cc(S(=O)(=O)N3CCOCC3)cn2C)cc1Cl | 98 | 5 | 0 | 594 | 2 | 1
CCOC(=O)C1=C(COC(=O)/C=C/c2ccc(SC)cc2)NC(=O)NC1C (stereo not drawn) | 103 | 4 | 33 | 362 | -1 | -8
COc1ccc(NC(=O)CN(C)S(=O)(=O)c2ccc(Br)s2)cc1 | -22* | -5 | -4 | 254 | -3 | 5
COc1cc(NC(=O)c2ccccc2)c(OC)cc1Cl | 115 | -7 | 6 | 559 | -5 | -3
CCN[C@H]1CN(CCCOC)S(=O)(=O)c2sc(S(N)(=O)=O)cc21 | 123 | 0 | -4 | 433 | -2 | /
C=CCn1c(C)cc(C(=O)COC(=O)CNC(=O)c2ccccc2)c1C | 72* | 6 | -3 | 286 | 0 | -8
Oc1c(N=NC(=S)Nc2ccccc2F)c2ccccc2n1Cc1ccc(Cl)cc1 | 92 | 21* | 4 | 356 | -1 | 2
COc1cc(C(=O)NNC(=O)CCOc2ccccc2)cc(OC)c1OC | 104 | 17* | 3 | 468 | -5 | -3
CC1(c2ccc(Cl)cc2Cl)NC(=O)N(CC(=O)Nc2ccc3[nH]c(=O)[nH]c3c2)C1=O (stereo not drawn) | 102 | -2 | -7 | 181 | 0 | 1
Cc1sc2ncnc(-n3cnc4ccccc43)c2c1C | 106 | 83* | 1 | 942 | -8 | -4
COc1ccc(C2=NS(=O)(=O)N(C)C(C(=O)NCc3ccc4c(c3)OCO4)=C2)cc1OC | 63* | 0 | -2 | 530 | 1 | 6
CCC(C(=O)NC1CC(C)(C)NC(C)(C)C1)c1ccccc1 (stereo not drawn) | 106 | 14* | -2 | 358 | 2 | 18
COc1ccc(S(=O)(=O)N2CCN(C(=O)c3ccccc3Cc3ccccc3)CC2)cc1OC | 100 | / | / | / | / | /
CCCSc1ccc([C@@H]2[C@@H]3C(=O)N(C)C(=O)[C@@H]3[C@]3(C(=O)OC)CCCCN23)cc1OC | 100 | -1 | 2 | 684 | 21 | 5
C/C(N)=C(/C#N)C(=O)CSc1nnc(-c2ccc3c(c2)OCO3)o1 | 99 | -2 | -11 | 634 | 0 | -21
CCc1nnc2n1N=C(c1ccc(Cl)cc1)CS2 | 104 | 0 | 3 | 155 | 2 | -11
COc1ccc(S(=O)(=O)N2CCC(C(=O)NCCC3=CCCCC3)CC2)cc1C | 106 | 34* | -5 | 344 | 0 | 8
CCn1c2ccccc2c2cc(NC(=O)c3ccc(C)c([N+](=O)[O-])c3)ccc21 | 130 | 1 | 11 | 174 | 6 | -7
O=C(N/N=C\c1cccc([N+](=O)[O-])c1O)C1COc2ccccc2O1 (stereo not drawn) | 31* | 3 | 36 | 386 | 9 | 1
O=c1nc(-c2ccccc2)c2ccccc2[nH]1 | 88* | -4 | 10 | 417 | -1 | -4
C/C=N\NC(=O)CNC(=O)CNC(=O)c1ccccc1 | 94 | 0 | 22 | 184 | 0 | -6
SMILES | DSG3 Ab inh | LANA-H2A inh | Arr AP2 block | T cell HTS | HDAC3 inh | JMJD2C inh
COc1cc(C)ccc1OCc1cc(C(=O)NC(c2ccccn2)C(F)(F)F)no1 (stereo not drawn) | 79* | / | / | / | / | /
c1ccc(Nc2ccccc2)cc1 | 92 | -3 | 14 | 276 | 2 | 1
CC1=C(C)CS(=O)N(c2ccc(S(N)(=O)=O)cc2)C1 (stereo not drawn) | / | -3 | 3 | 239 | 2 | -2
CCCN1C(=O)/C(=c2\sc3nc(=O)c(Cc4ccc(C)cc4)nn3c2=O)c2ccccc21 | 68* | -1 | 39 | 215 | 3 | -9
Cc1ccc([N+](=O)[O-])cc1-c1ccc(/C=C(\C#N)c2[nH]nc(N)c2C#N)o1 | 86* | 0 | 35 | 444 | 5 | 3
CC(C)Cn1c(N)c(C(=O)COC(=O)c2cccc(Cl)c2)c(=O)n(C)c1=O | 112 | -4 | 6 | 330 | -3 | 1
CC(C)Cn1c(N)c(C(=O)COC(=O)c2c(F)cccc2F)c(=O)n(C)c1=O | 143 | -4 | -22 | 228 | 1 | 0
CCC(=O)N1N=C(c2ccc(NS(=O)(=O)c3ccccc3)cc2)CC1c1ccco1 (stereo not drawn) | 92 | 3 | 15 | 288 | 8 | 5
Cc1ccc(S(=O)(=O)Nc2c(O)ccc3ccccc23)cc1 | 106 | -4 | 7 | 33* | 3 | -3
CCCCOc1ccc(/C=C2/Sc3ccccc3C2=O)cc1 | 79 | -17 | 0 | 191 | 0 | 29
CCOC(=O)[C@H]1[C@H]2COc3ccc(OC)cc3[C@@H]2N2C(=O)c3ccccc3NC(=O)[C@@]12C | 107 | 1 | 8 | / | -1 | 0
COc1ccccc1/C=C/C(=O)NC(=S)Nc1ccccn1 | 98 | 8.0* | 8 | 497 | 5 | -8
Cc1cc(Br)ccc1NC(=O)CN1C(=O)C2CC=CCC2C1=O (stereo not drawn) | 101 | 5 | 2 | 732 | 1 | -13
CCOc1ccccc1OCCNC1CCCC1 | 105 | 145* | 14 | 207 | -3 | 9
O=c1c2ccccc2sn1-c1ccc(S(=O)(=O)N2CCCCC2)cc1 | 89 | -1 | 8 | 464 | 4 | 11
Cc1ccc(C(=O)NCC(c2ccc(F)cc2)N2CCOCC2)cc1S(=O)(=O)N1CCOCC1 (stereo not drawn) | 95 | / | -4 | / | / | /
COc1ccc(-c2nn(CCC(=O)O)cc2/C=N/NC(N)=S)cc1 | 141 | 19* | 1 | 424 | / | -2
NC(=O)c1c(-c2ccccc2)oc2ccc(O)cc12 | 101 | 17* | 4 | 297 | 3 | 4
COC(=O)[C@]1(C)CCC[C@@]2(C)C3CC[C@@]4(C)C[C@]3(CCC21)CC4=NO (stereo partly drawn) | 103 | -2 | -6 | 271 | 7 | 4
